Data as given in publication PMC2709241 (Archives of biochemistry and biophysics, 2008).
Numbering of substitutions follows the chain as printed. Read-outs that look alike come from different tables or passages of the source. Values belong to the compound of their own block, whether it stands above or below them.

Legend:
[1] = target: T1, wild-type C-his tagged human MDD (Homo sapiens, UniProt P53602); assay: Steady-state kinetics of wild-type; format: biochemical
T1 sequence (P53602 1-400): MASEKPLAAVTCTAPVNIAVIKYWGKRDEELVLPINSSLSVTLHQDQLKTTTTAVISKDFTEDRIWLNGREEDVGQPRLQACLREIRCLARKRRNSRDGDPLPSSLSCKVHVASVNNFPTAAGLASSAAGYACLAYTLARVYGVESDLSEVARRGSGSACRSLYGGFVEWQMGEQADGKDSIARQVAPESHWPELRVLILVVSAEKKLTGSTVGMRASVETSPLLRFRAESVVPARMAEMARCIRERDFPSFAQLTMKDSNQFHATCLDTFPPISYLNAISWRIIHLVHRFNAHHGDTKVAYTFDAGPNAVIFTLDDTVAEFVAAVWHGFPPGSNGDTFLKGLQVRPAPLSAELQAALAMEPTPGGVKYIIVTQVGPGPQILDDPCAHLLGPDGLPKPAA
How it was run: (§1)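 His6-tagged human enzyme from E. coli BL21(DE3) was Ni-Sepharose purified and quantified by Bradford. Spectrophotometric assay at 30°C: ADP formation coupled through pyruvate kinase/lactate dehydrogenase (4 U) to NADH oxidation, with A340 decrease followed. Started with mevalonate diphosphate; substrate varied; Michaelis-Menten fit.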

[2] = target: T2, N17A mutant human MDD (Homo sapiens, UniProt P53602, N17A); assay: Steady-state kinetics of N17A human MDD; format: biochemical; conditions: for Km: N17A
T2 sequence (P53602 1-400 N17A): T1 sequence (P53602 1-400) with N17A
How it was run: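 N17A mutant, made by QuikChange PCR, was expressed and Ni-Sepharose purified as for the wild type. Started with mevalonate diphosphate; substrate varied; Michaelis-Menten fit. Km(ATP) was measured with RS-MVPP raised to 8.8 mM.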

[3] = target: T3, S162A mutant human MDD (Homo sapiens, UniProt P53602, S162A); assay: Steady-state kinetics of S162A human MDD; format: biochemical
T3 sequence (P53602 1-400 S162A): T1 sequence (P53602 1-400) with S162A
How it was run: as §1

[4] = target: T4, N-his tagged human MDD (Homo sapiens, UniProt P53602); assay: Steady-state kinetics of N-his tagged human MDD; format: biochemical; conditions: N-his tagged enzyme
T4 sequence (P53602 1-400): T1 sequence (P53602 1-400)
How it was run: as §1

[5] = target: T5, wild-type human MDD (Homo sapiens, UniProt P53602); assay: TNP-ATP fluorescence titration, Scatchard analysis, wild-type human MDD; format: binding
T5 sequence (P53602 1-400): T1 sequence (P53602 1-400)
How it was run: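 Purified His6-tagged enzyme, wild type or mutant, was held at a fixed concentration while TNP-ATP was titrated in at 25°C. Buffer: 50 mM Tris-Cl pH 7.0, 0.5 mM MgCl2, 1 mM DTT. TNP-ATP was quantified at A409 (ε 26 400 M-1 cm-1). Excitation was 409 nm; peak emission (530–538 nm) was corrected for free probe in buffer alone. Scatchard analysis: Kd from slope; n per 44 kDa subunit from x-intercept.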

Km ([1]; read-out: Km(ATP), WT C-his, 30°C, pH 7.0): 690 ± 70 µM | Km ([2]; read-out: Km(ATP), elevated RS-MVPP (8.8 mM)): 7700 ± 1200 µM | Km ([3]; read-out: Km(ATP)): 4.9 ± 1.3 mM | Km ([4]; read-out: Km(ATP)): 1700 µM
SMILES: Nc1ncnc2c1ncn2[C@@H]1O[C@H](COP(=O)(O)OP(=O)(O)OP(=O)(O)O)[C@@H](O)[C@H]1O [ATP]

Km ([1]; read-out: Km(R,S-MVAPP), WT, Table 4): 28.9 ± 3.3 µM | Km ([1]; read-out: Km(RS-MVPP), WT C-his, 30°C, pH 7.0): 28.9 ± 3.3 µM | Fold Inflation of Km for mevalonate diphosphate, N17A vs WT ([2]; N17A vs WT, listed as R,S-MVAPP): 14.7 fold | Km ([2]; read-out: Km(R,S-MVAPP), Table 4): 425 ± 74 µM | Km ([2]; read-out: Km(RS-MVPP), elevated ATP (20 mM) and MgCl2 (22mM)): 425 ± 74 µM | Km ([3]; read-out: Km(RS-MVPP)): 0.126 ± 0.0064 mM | Km ([4]; read-out: Km(RS-MVPP)): 42.1 µM
SMILES: C[C@@](O)(CCOP(=O)(O)OP(=O)(O)O)CC(=O)O [MVAPP, mevalonate 5-diphosphate]

SMILES: Nc1ncnc2c1ncn2[C@@H]1O[C@H](COP(=O)(O)OP(=O)(O)OP(=O)(O)O)[C@H]2OC3(O[C@H]21)C([N+](=O)[O-])=CC(=[N+]([O-])[O-])C=C3[N+](=O)[O-] (stereo partly shown) [TNP-ATP, 2’(3’)-O-(2,4,6-Trinitrophenyl)adenosine-5’-triphosphate]
Kd [5]: 550 nM | n (binding stoichiometry) ([5]; WT, binding sites per 44 kDa subunit): 0.77
